Test results from publication PMC7473156 (European Journal of Medicinal Chemistry, 2020).
“Also recorded” adds a separate entry of the source.

Key:
[1] = system: VCR-R CEM cells; test: Western blot analysis of VCR-R CEM cell lysates; assay type: cell-based, human; settings: 5 μM, 24 h
Outline: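 VCR-R CEM cells were seeded at 2 × 10^6 per well 4 h before treatment with DMSO or 5 μM compound for 24 h. Lysates were made in RIPA, separated by SDS-PAGE and transferred to PVDF. Blots were probed for p-Akt (Ser473), total Akt, PARP, Bcl-xL and Mcl-1 (1:1000) and detected by chemiluminescence, with stain-free total protein as loading control.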

[2] = system: VCR-R CEM cells; test: Mitochondrial membrane potential; assay type: cell-based, human; settings: 24 h
Outline: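 VCR-R CEM cells were seeded at 0.125 × 10^6 per well 4 h before 24 h exposure to 5 μM compound or DMSO. JC-1 (1 μg/mL) was applied for 1 h before harvest, with elacridar (5 μM) present […]. Cells were washed, resuspended in PBS and read by flow cytometry as the red/green fluorescence shift.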

[3] = system: HepG2 cells; test: Cell death of HepG2 cells stably transfected with CYP3A4-EGFP or empty vector; assay type: cell-based, human; settings: 15 μM, 24 h; for cell death of HepG2 cells: influence of cellular CYP3A4 overexpression: CYP3A4-EGFP versus vector
Outline: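 HepG2 cells were lipofected with pcDNA3-CYP3A4-EGFP or pcDNA3-EGFP and kept in G418 (0.5 mg/mL) for four weeks; plasmid presence was confirmed by PCR. Cells were seeded at 0.1 × 10^6 per well, adhered overnight, then exposed to 15 μM for 24 h. Propidium iodide (5 μg/mL in PBS) staining was read by flow cytometry without FSC/SSC gating. Specific cell death was calculated against control. Mean ± SEM, three independent experiments.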

[4] = system: peripheral blood mononuclear cells (PBMCs); test: PBMC cell death; assay type: cell-based, human; settings: 5 and 10 μM, 48 h, compared with RMS3 and RMS5
Outline: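 PBMCs were isolated from anticoagulated healthy-donor blood on a Ficoll density gradient and kept in RPMI 1640 with 20% FCS and penicillin/streptomycin. Treatment started 4 h after seeding and lasted 48 h. Cells were stained with propidium iodide (5 μg/mL in PBS) and read by flow cytometry, with debris excluded and PI-positive cells counted.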

[5] = system: HepaRG™ cells; test: Toxicity to differentiated HepaRG cells without transfection; assay type: cell-based, human; settings: 24 h, compared with tetrandrine; for cell viability of HepaRG cells: 10 μM; for toxicity to HepaRG cells (cell viability): 20 μM
Outline: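 HepaRG cells were differentiated in Williams' E with GlutaMAX and Maintenance/Metabolism supplement, then exposed to compound for 24 h. Viability was read by CellTiter-Blue and normalised to vehicle control. Mean ± SEM, three independent experiments.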

[6] = system: CYP3A4 overexpressing HepaRG™ cells; assay type: cell-based, human; settings: 10 μM, 24 h
Outline: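 HepaRG cells were differentiated in Maintenance/Metabolism medium, then lipofected with pcDNA3-CYP3A4-EGFP or pcDNA3-EGFP 16 h before treatment. Exposure was 10 μM for 24 h. Cell death was read by propidium iodide staining (5 μg/mL in PBS) and flow cytometry, with no FSC/SSC gating. Specific cell death was calculated against control. Mean ± SEM, three independent experiments.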

[7] = system: VCR-R CEM cells; test: Apoptosis assay in combination with vincristine; assay type: cell-based, human; settings: 1 μM compound with varying doses of VCR, 48 h
[8] = system: VCR-R CEM cells; test: Cell proliferation assay; assay type: cell-based, human; settings: 48 h, relative proliferation at 10 μM and IC50
Outline: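 VCR-R CEM cells (RPMI 1640, 10% FCS) were seeded at 0.02 × 10^6 per well and rested 4 h. Metabolic activity read at that point served as the zero value. Compound exposure was 48 h, with CellTiter-Blue added 2 h before the end and fluorescence read at 590 nm. IC50 was obtained by nonlinear regression; relative proliferation was also taken at 10 μM.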

[9] = target: P-gp (Homo sapiens, UniProt P08183); test: Calcein-AM retention assay in P-gp overexpressing VCR-R CEM cells; assay type: cell-based; settings: 0.1 and 1 μM
Chain of P-gp (P08183 whole entry): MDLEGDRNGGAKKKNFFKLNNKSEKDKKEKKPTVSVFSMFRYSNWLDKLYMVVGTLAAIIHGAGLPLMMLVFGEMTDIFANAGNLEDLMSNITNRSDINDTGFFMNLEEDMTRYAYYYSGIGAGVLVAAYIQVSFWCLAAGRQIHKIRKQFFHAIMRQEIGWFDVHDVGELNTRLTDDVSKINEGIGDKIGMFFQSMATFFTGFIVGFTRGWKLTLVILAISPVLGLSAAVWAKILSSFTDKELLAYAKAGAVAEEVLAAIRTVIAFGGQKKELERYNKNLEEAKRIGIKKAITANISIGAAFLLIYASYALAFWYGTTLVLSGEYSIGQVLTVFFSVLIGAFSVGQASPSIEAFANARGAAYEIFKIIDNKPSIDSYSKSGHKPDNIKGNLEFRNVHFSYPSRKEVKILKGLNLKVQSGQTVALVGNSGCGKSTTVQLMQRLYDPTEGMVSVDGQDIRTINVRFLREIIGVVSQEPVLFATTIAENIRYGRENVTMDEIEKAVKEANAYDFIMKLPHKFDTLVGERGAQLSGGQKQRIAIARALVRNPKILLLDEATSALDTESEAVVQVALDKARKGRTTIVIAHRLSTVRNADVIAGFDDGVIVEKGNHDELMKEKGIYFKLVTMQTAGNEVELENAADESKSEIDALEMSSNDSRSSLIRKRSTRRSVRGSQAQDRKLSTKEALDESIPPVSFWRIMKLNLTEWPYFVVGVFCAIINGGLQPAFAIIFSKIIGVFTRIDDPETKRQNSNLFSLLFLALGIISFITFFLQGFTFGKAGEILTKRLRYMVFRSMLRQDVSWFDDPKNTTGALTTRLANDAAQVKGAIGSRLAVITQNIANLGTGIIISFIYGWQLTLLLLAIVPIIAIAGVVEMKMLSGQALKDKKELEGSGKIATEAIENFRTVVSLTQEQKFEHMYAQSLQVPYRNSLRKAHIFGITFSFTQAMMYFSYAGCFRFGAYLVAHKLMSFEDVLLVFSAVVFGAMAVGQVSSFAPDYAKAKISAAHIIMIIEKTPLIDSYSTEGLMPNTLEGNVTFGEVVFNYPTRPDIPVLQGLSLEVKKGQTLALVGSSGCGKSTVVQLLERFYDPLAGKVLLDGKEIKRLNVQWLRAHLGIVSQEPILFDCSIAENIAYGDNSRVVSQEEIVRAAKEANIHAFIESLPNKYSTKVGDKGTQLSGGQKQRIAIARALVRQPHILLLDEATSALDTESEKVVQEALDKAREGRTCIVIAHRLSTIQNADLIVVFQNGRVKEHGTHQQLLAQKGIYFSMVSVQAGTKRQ
Outline: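 VCR-R CEM cells were loaded with calcein-AM (200 nM) plus test compound (0.1 or 1 μM) for 30 min at 37 °C. After a wash, they were kept without calcein-AM for a further 60 min at 37 °C, then analysed by flow cytometry. Geometric mean fluorescence intensity was normalised to the calcein-AM-only control.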

[10] = system: HepG2 cells; test: Western blot analysis of HepG2 cells; assay type: cell-based, human; settings: 5 μM, 48 h
Outline: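 HepG2 cells were seeded at 0.5 × 10^6 per well, adhered overnight, then treated with DMSO or 5 μM compound for 24 or 48 h. Cells were lysed in RIPA, run on SDS-PAGE and transferred to PVDF. Blots were probed with p-Akt (Ser473), total Akt, PARP, Bcl-xL and Mcl-1 antibodies (1:1000) and detected by chemiluminescence, with stain-free total protein as loading control.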

[11] = system: human umbilical vein endothelial cells (HUVECs); test: HUVEC viability; assay type: cell-based; settings: 10 μM, 24 h, compared with tetrandrine
Outline: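 HUVECs were cultured in ECGM with 10% FCS and antibiotics/antimycotic, for at most six passages. They were seeded at […], adhered overnight, then exposed to 1, 5 or 10 μM for 24 h. Viability was read by CellTiter-Blue, with fluorescence normalised to vehicle. Mean ± SEM, three independent experiments.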

COc1cc2c3cc1Oc1c(OC)c(OC)cc4c1C(Cc1cccc(c1)Oc1ccc(cc1)CC3N(C)CC2)N(C)CC4 (racemic) [RMS1, (±)-12-Desmethoxytetrandrine and –isotetrandrine]
PARP cleavage [1]: detected
mitochondrial membrane potential ΔΨm (JC-1 shift towards green fluorescence) [2]: no such an effect
cytotoxicity against HepG2 cells in comparison to tetrandrine [3]: generally increased cytotoxicities

COc1ccc2cc1Oc1ccc(cc1)C[C@H]1c3cc(c(OC)cc3CCN1C)Oc1c(OC)c(OC)cc3c1[C@H](C2)N(C)CC3 [tetrandrine, reference compound]
percentage of dead PBMCs [4]: highest percentage of dead PBMCs
mitochondrial membrane potential ΔΨm (JC-1 shift towards green fluorescence) [2]: no such an effect

COc1cc2c3cc1Oc1c(OC)c(OC)cc4c1C(Cc1ccc(Cl)c(c1)Oc1ccc(cc1)CC3N(C)CC2)N(C)CC4 (racemic) [RMS7, (±)-12-Desmethoxy-12-chlorotetrandrine and –isotetrandrine]
mitochondrial membrane potential ΔΨm (JC-1 shift towards green fluorescence) [2]: no such an effect
cytotoxicity against HepG2 cells in comparison to tetrandrine [3]: generally increased cytotoxicities

COc1cc2c3cc1Oc1c(OC)c(OC)cc4c1[C@@H](Cc1ccc(O)c(c1)Oc1ccc(cc1)C[C@@H]3N(C)CC2)N(C)CC4 [berbamine, reference compound]
cell death of HepG2 cells: influence of cellular CYP3A4 overexpression [3]: not significantly increased

COc1cc2c3cc1Oc1c(OC)c(OC)cc4c1C(Cc1cccc(c1)Oc1ccc(cc1)CC3N(C)CC2)N(C)CC4 (racemic) [RMS2, (±)-12-Desmethoxytetrandrine and –isotetrandrine]
cell viability of HepaRG cells [5]: strongly decreased cell viability
toxicity to HepaRG cells (cell viability) [5]: significantly more toxic to HepaRG™ cells than tetrandrine
cell death of CYP3A4 overexpressing HepaRG cells versus empty vector [6]: strongest effect on cell viability
cytotoxicity against HepG2 cells in comparison to tetrandrine [3]: generally increased cytotoxicities

COc1cc2c3cc1Oc1c(OC)c(OC)cc4c1C(Cc1cc(cs1)Oc1ccc(cc1)CC3N(C)CC2)N(C)CC4 (racemic) [RMS6, (±)-Ring C thiophene analogues of tetrandrine and –isotetrandrine]
toxicity to HepaRG cells (cell viability) [5]: significantly less toxic than tetrandrine
sensitization of VCR-R CEM cells to vincristine (apoptosis) [7]: successfully sensitized VCR-R CEM cells to VCR
mitochondrial membrane potential ΔΨm (JC-1 shift towards green fluorescence) [2]: no such an effect
inhibition of proliferation of VCR-R CEM cells [8]: nearly inactive; also recorded: no direct effect on proliferation
prevention of efflux of calcein-AM (P-gp inhibition) [9]: inhibition of P-gp

COc1cc2c3cc1Oc1c(OC)c(OC)cc4c1C(CCCCOc1ccc(cc1)CC3N(C)CC2)N(C)CC4 (racemic) [RMS9, (±)-Ring C propylidene analogues of tetrandrine and –isotetrandrine]
toxicity to HepaRG cells (cell viability) [5]: significantly less toxic than tetrandrine
sensitization of VCR-R CEM cells to vincristine (apoptosis) [7]: all but RMS9 and RMS10 were able to sensitize
mitochondrial membrane potential ΔΨm (JC-1 shift towards green fluorescence) [2]: no such an effect
inhibition of proliferation of VCR-R CEM cells [8]: nearly inactive
prevention of efflux of calcein-AM (P-gp inhibition) [9]: strongly reduces it

COc1cc2c3cc1Oc1c(OC)c(OC)cc4c1C(Cc1ccc(Cl)c(c1)Oc1ccc(cc1)CC3N(C)CC2)N(C)CC4 (racemic) [RMS8, (±)-12-Desmethoxy-12-chlorotetrandrine and –isotetrandrine]
cell viability of HepaRG cells [5]: slightly
toxicity to HepaRG cells (cell viability) [5]: significantly more toxic to HepaRG™ cells than tetrandrine
sensitization of VCR-R CEM cells to vincristine (apoptosis) [7]: most potent analogue as it significantly increased apoptosis at 0.01 μM VCR
PARP cleavage [1]: detected
cytotoxicity against HepG2 cells in comparison to tetrandrine [3]: generally increased cytotoxicities

COc1cc2c(cc1OC)[C@@H](Cc1ccc(Oc3cc(C[C@@H]4c5cc(OC)c(OC)cc5CCN4C)ccc3O)cc1)N(C)CC2 [dauricine, reference compound]
cell death of HepG2 cells: influence of cellular CYP3A4 overexpression [3]: not significantly increased

COc1cc2c3cc1Oc1c(OC)c(OC)cc4c1C(Cc1ccc(OC(F)(F)F)c(c1)Oc1ccc(cc1)CC3N(C)CC2)N(C)CC4 (racemic) [RMS4, (±)-12-Desmethoxy-12-trifluoromethoxytetrandrine and –isotetrandrine]
cell viability of HepaRG cells [5]: slightly
toxicity to HepaRG cells (cell viability) [5]: significantly more toxic to HepaRG™ cells than tetrandrine
PARP cleavage [1]: detected
cytotoxicity against HepG2 cells in comparison to tetrandrine [3]: generally increased cytotoxicities
p-Akt levels [10]: reduced

COc1cc2c3cc1Oc1c(OC)c(OC)cc4c1C(Cc1ccc(OC(F)(F)F)c(c1)Oc1ccc(cc1)CC3N(C)CC2)N(C)CC4 (racemic) [RMS3, (±)-12-Desmethoxy-12-trifluoromethoxytetrandrine and –isotetrandrine]
PARP cleavage [1]: detected
viability of HUVECs [11]: slightly stronger effect on the viability of HUVECs than tetrandrine
cytotoxicity against HepG2 cells in comparison to tetrandrine [3]: generally increased cytotoxicities; also recorded: strongly increased cytotoxicites

COc1cc2c3cc1Oc1c(OC)c(OC)cc4c1C(Cc1cc(cs1)Oc1ccc(cc1)CC3N(C)CC2)N(C)CC4 (racemic) [RMS5, (±)-Ring C thiophene analogues of tetrandrine and –isotetrandrine]
cytotoxicity against HepG2 cells in comparison to tetrandrine [3]: generally increased cytotoxicities; also recorded: strongly increased cytotoxicites
expression of Bcl-XL and Mcl-1 [10]: slightly diminished
p-Akt levels [10]: reduced
